ABHD4 inh: inhibits mouse alpha/beta hydrolase domain 4. 370,000 compounds, 0.54% hits. inhibition, % at 8.92 µM. purified mABHD4, FP-Rh probe fluorescence polarization. AID 720543. Q8VD66;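 active = inhibition exceeding the mean over every tested compound plus 3 SD, cut at about 30% in these data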;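 also: 0% = plate median of compound wells and 100% = S159A mutant with DMSO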
Target sequence (Q8VD66 whole entry, looked up, the tested form may be a part): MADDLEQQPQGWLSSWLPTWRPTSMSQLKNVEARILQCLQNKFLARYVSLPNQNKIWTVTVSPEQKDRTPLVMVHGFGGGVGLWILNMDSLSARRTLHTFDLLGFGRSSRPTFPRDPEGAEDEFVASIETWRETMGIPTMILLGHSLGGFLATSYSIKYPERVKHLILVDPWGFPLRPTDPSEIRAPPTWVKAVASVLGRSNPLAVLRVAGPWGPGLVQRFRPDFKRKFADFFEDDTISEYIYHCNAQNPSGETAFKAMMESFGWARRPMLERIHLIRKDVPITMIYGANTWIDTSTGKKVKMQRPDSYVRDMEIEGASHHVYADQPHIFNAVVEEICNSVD
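Assay system: Wild-type mouse ABHD4 protein | Medium: HEPES pH 7.0 buffer, 150 mM NaCl, 0.01% Pluronic F-127 | Incubation: Enzyme–compound pre-incubation 45 min, then probe 60 min, both 25 °C | Technique: Fluorescence polarization with parallel and perpendicular emission, 525/598 nm | Evaluation: % inhibition of FP-Rh probe binding versus controls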
PAFAH1B3 FP inh: blocks human PAF acetylhydrolase 1B catalytic subunit 3 | Q15102 | recombinant PAFAH1B3, FP-rhodamine probe, fluorescence polarization | inhibition, % at 3.39 µM | 340,000 compounds, 0.28% hits | AID 492972;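 active = inhibition above the screen-wide average of all tested compounds plus 3 SD, cut at about 25% in these data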;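 also: 0% = enzyme with DMSO only and 100% = wells lacking PAFAH1B3 protein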
HTRA1 inh: HTRA1 (human) protease inhibition; recombinant HTRA1, FP-rhodamine activity-based probe, fluorescence polarization; 340,000 compounds, 0.5% hits; Q92743; inhibition, % at 5.96 µM; AID 504803; in the data active = inhibition above about 36%;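 also: 0% = enzyme with DMSO and 100% = wells lacking enzyme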
PAFAH2 FP inh: inhibitors of human PAFAH2; Q99487; recombinant PAFAH2, FP-rhodamine activity probe, fluorescence polarization; inhibition, % at 3.39 µM; 340,000 compounds, 0.99% hits;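 active = inhibition above the mean over all tested compounds plus 3 SD, cut at about 30% in these data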;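 also: inhibitors block probe labeling of enzyme so polarization drops; 0% = enzyme with DMSO and 100% = wells lacking PAFAH2 protein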
pPAFAH FP inh: pPAFAH (human) enzyme inhibition; recombinant pPAFAH, FP-rhodamine probe fluorescence polarization; inhibition, % at 3.39 µM; 330,000 compounds, 1.5% hits;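 active = inhibition above the mean inhibition across the screen plus 3 SD, cut at about 25% in these data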;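 also: inhibitors block binding of the rhodamine activity-based probe so polarization drops; 0% = enzyme with DMSO and 100% = wells lacking pPAFAH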
PAFAH1B2 inh: inhibitors of human PAFAH1B2; P68402; recombinant PAFAH1B2, FP-rhodamine activity probe, fluorescence polarization; inhibition, % at 3.39 µM; 340,000 compounds, 1.2% hits; AID 492953;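 active = inhibition above the mean of all tested compounds plus 3 SD, cut at about 24% in these data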;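 also: 0% = enzyme with DMSO and 100% = wells lacking PAFAH1B2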
mABHD4 conf: confirmation of mouse ABHD4 inhibitors. inhibition, % at 8.92 µM. shares compounds with ABHD4 inh. 1,800 compounds, 55% hits. purified mABHD4, FP-Rh probe fluorescence polarization;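 active = mean inhibition across replicates above the hit cutoff set in the primary screen, cut at about 30% in these data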;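 also: 0% = wild-type ABHD4 with DMSO and 100% = catalytically dead S159A mutant with DMSO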
* hit, by the source's call; · = not tested or not shown. Only some compounds are listed: those with a hit (about 2.8% of all), similar ones and a draw of the others.

SMILES	ABHD4 inh	PAFAH1B3 FP inh	HTRA1 inh	PAFAH2 FP inh	pPAFAH FP inh	PAFAH1B2 inh	mABHD4 conf
COc1cc(C(NC(=O)C(F)(F)F)C2CCCC=C2c2ccccc2)cc(OC)c1OC (stereo unspecified)	-1.5	·	·	·	·	·	·
O=C(c1cccnc1Cl)N1CCC(Oc2cccnc2)CC1	-6.2	·	·	·	·	·	·
CCOC(=O)[C@]12CCCC3=C1N(CCC3)C(=O)[C@@H](CC(=O)NCCCCc1ccccc1)C2	5.0	·	·	·	·	·	·
Cc1ccccc1NC(=O)Cc1nc(COC(=O)c2cc([N+](=O)[O-])ccc2N)cs1	62.3*	2.5	-15.6	-8.3	12.2	-5.2	125.8*
CC/C(=C\C(=O)c1ccncc1)Nc1ccc(O)cc1	75.4*	2.0	21.9	-2.1	22.6	2.2	38.4*
Cc1cc(C)nc(OC(C(=O)O)C(OCCC(C)C)(c2ccccc2)c2ccccc2)n1 (stereo unspecified)	34.6*	6.3	-1.6	-5.3	4.2	13.0	46.7*
O=C1NN(c2cccc(Br)c2)C(=O)/C1=C\c1ccccc1	37.2*	14.5	-4.3	0.6	20.4	15.2	3.5
CC1(C)Oc2cc(N)c([N+](=O)[O-])cc2O1	41.2*	7.0	7.2	2.4	18.8	-5.2	-10.9
O=C(OCC#CCSc1nnc(-c2cccc3ccccc23)o1)C1CC1	-8.4	·	·	·	·	·	·
CCOC(=O)[C@@]12CN(C(=O)OC(C)(C)C)CC=C1N(Cc1ccc(OC)cc1)C(=O)[C@H]2CC(=O)N1CCCC1	4.9	·	·	·	·	·	·
O=C(NCC1CCN(C(=O)C(=O)c2cccs2)CC1)c1ccncc1	-0.5	·	·	·	·	·	·
CCN(C[C@H]1[C@@H](c2ccc(C3=CCCC3)cc2)[C@H](CO)N1C(=O)c1cccnc1)S(=O)(=O)c1ccccc1[N+](=O)[O-]	1.8	·	·	·	·	·	·
CSc1ccc(C(c2c(C(=O)O)[nH]c3ccccc23)c2c(C(=O)O)[nH]c3ccccc23)cc1	46.2*	6.2	-18.1	26.9	29.0*	61.7*	60.5*
Cc1ccc(N=Cc2cc3c(cc2[N+](=O)[O-])OCO3)cc1[N+](=O)[O-]	41.9*	·	·	·	30.9*	·	30.1*
COc1ccc(N(CC(=O)Nc2cc(C)ccc2C)S(=O)(=O)c2c(C)noc2C)cc1	-1.4	8.0	-8.0	9.8	7.8	4.9	·
Cc1ccc(C)c(NC(=O)CNS(=O)(=O)c2ccc3[nH]c(=O)oc3c2)c1	7.7	·	·	·	·	·	·
CCc1noc(C)c1C(=O)N(C)CC(=O)Nc1ccccc1Br	-2.9	-2.0	2.7	1.4	4.2	-5.0	·
Oc1ccc(NC(=S)N=Nc2c(O)[nH]c3ccc(Br)cc23)cc1	30.4*	18.6	8.7	11.7	·	10.7	32.8*
COc1cccc(C(C(=O)NC2CCCC2)N2CCN(c3cc(C)ccc3C)CC2)c1OC (stereo unspecified)	47.9*	·	·	·	·	·	6.1
CC(=O)Oc1ccc(C(=O)OCC(=O)c2c(N)n(C)c(=O)n(C)c2=O)cc1OC(C)=O	45.6*	1.7	12.7	18.5	7.3	1.2	3.9
Nn1c(SCc2ccc(Br)cc2)nnc1-c1n[nH]c2c1CCC2	1.8	·	·	·	·	·	·
CCOc1ccccc1NC1=CC(=O)CC(c2ccccc2)C1 (stereo unspecified)	36.8*	-6.4	-16.6	2.2	4.3	1.3	-5.8
Cc1cc(NS(=O)(=O)c2ccc(NC(=O)CSc3nnc(-c4cnccn4)n3-c3ccccc3)cc2)nc(C)n1	-2.1	·	·	·	·	·	·
CCOC(=O)c1[nH]c(C)c(C(=O)OCC(=O)N2CCc3ccccc32)c1C	1.4	0.2	-1.9	0.3	1.4	0.3	·
O=C(O)c1cc(NN=Nc2cccc([N+](=O)[O-])c2)cc([N+](=O)[O-])c1	69.0*	9.3	-3.6	10.5	27.0*	7.1	73.2*
SMILES	ABHD4 inh	PAFAH1B3 FP inh	HTRA1 inh	PAFAH2 FP inh	pPAFAH FP inh	PAFAH1B2 inh	mABHD4 conf
CCCc1cc(=O)[nH]c(SCC(=O)NC2CCCCC2)n1	93.4*	8.9	7.2	2.7	-2.3	8.2	-3.4
COC(=O)Nc1ccc(S(=O)(=O)N2CCC(C(=O)N3CCC(C)CC3)CC2)cc1	-2.3	3.7	-3.3	2.4	5.3	2.7	·
CCCCCCCCN1CCS(=O)(=O)N(Cc2ccc(C(F)(F)F)cc2)C(C(=O)OC)C1 (stereo unspecified)	0.0	·	·	·	·	·	·
O=c1[nH]c(S)c(/C=C2\C=Nc3ccccc32)s1	30.1*	·	·	·	24.6*	·	35.4*
CCOC(=O)c1sc(N/N=C/c2ccc(N(C)C)cc2)nc1C	31.5*	7.9	18.2	2.0	4.1	-0.6	8.8
Cc1[nH]c(=O)c(C#N)c2c1COC(C)(C)C2	·	8.7	-1.2	-1.7	3.1	0.8	·
